Reference: ChEMBL document CHEMBL4033789, “Discovery of a New Four-Leaf Clover-Like Ligand as a Potent c-MYC Transcription Inhibitor Specifically Targeting the Promoter G-Quadruplex” (J Med Chem, 2018)
The source made the active and inactive calls. No cut-off for these calls is given here.

Assays:
SiHa [1] = assay: Cytotoxicity against human SiHa cells assessed as reduction in cell viability after 24 hrs by MTT assay; assay type: functional, cell-based
Outline: (§1)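 Cells seeded at 5.0×10^3 per well, exposed to compound for 24 h; MTT (2.5 mg/mL) added for 4 h, formazan dissolved in DMSO, OD read at 570 nm. Triplicate; IC50 from curves of mean OD against concentration.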

[2] = Binding affinity to 1 uM c-MYC promoter G-quadruplex pu22 DNA (unknown origin) at 1 uM after 1 min by fluorescence spectroscopic analysis
Outline: (§2)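 Fluorescence emission spectra of 1 µM compound mixed with 1 µM pre-annealed oligonucleotide (G-quadruplexes folded in 100 mM KCl by heating to 95 °C for 5 min, slow cooling), in Tris-HCl buffer.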

HeLa = assay: Cytotoxicity against human HeLa cells assessed as reduction in cell viability after 24 hrs by MTT assay; assay type: functional, cell-based; outline: as §1
[3] = Cytotoxicity against mouse primary mesangial cells assessed as reduction in cell viability after 24 hrs by MTT assay; assay type: cell-based; outline: as §1
A-375 = assay: Cytotoxicity against human A375 cells assessed as reduction in cell viability after 24 hrs by MTT assay; assay type: functional, cell-based; conditions: A-375, 24 h; outline: as §1
BJ = assay: Cytotoxicity against human BJ cells assessed as reduction in cell viability after 24 hrs by MTT assay; assay type: cell-based; outline: as §1
Huh-7 = assay: Cytotoxicity against human Huh7 cells assessed as reduction in cell viability after 24 hrs by MTT assay; assay type: functional, cell-based; conditions: Huh-7, 24 h; outline: as §1
[4] = Binding affinity to 1 uM hybrid telomeric htg22 G-quadruplex DNA (unknown origin) at 1 uM after 1 min by fluorescence spectroscopic analysis; assay type: ADME; outline: as §2
[5] = Binding affinity to 1 uM antiparallel HRAS G-quadruplex DNA (unknown origin) at 1 uM after 1 min by fluorescence spectroscopic analysis; assay type: ADME; outline: as §2
[6] = Binding affinity to 1 uM G-triplex DNA (unknown origin) at 1 uM after 1 min by fluorescence spectroscopic analysis
[7] = Binding affinity to 1 uM i-motif DNA (unknown origin) at 1 uM after 1 min by fluorescence spectroscopic analysis
SiHa [8] = assay: Antitumor activity against human SiHa cells xenografted in nude BALB/c mouse assessed as tumor growth inhibition at 1 mg/kg, ip administered every other day for 24 days; assay type: functional, organism-based
Outline: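 BALB/c nude mice (5 weeks old) given 1×10^7 SiHa cells subcutaneously in right flank; at ~50 mm3 tumor volume, randomized (10 per group) and dosed intraperitoneally every other day for 24 days; controls got equal-volume saline. Caliper volume as 1/2 × length × width2; tumors weighed at end; inhibition rate = (1 − mean treated tumor weight/mean control tumor weight) × 100%.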

Mus musculus [9] = assay: Toxicity in nude BALB/c mouse xenografted with human SiHa cells assessed as viscera weight reduction at 1 mg/kg, ip administered every other day for 24 days; assay type: organism-based; conditions: in vivo, 576 h
Outline: (§3)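 BALB/c nude mice, 5 weeks old, implanted subcutaneously in right flank with 1×10^7 SiHa cells; at ~50 mm3 tumor, 10 per group dosed ip every other day for 24 days, saline control; body weight measured daily, viscera weighed at sacrifice; mean ± SEM, Student's t test versus saline.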

Mus musculus [10] = assay: Toxicity in nude BALB/c mouse xenografted with human SiHa cells assessed as body weight reduction at 1 mg/kg, ip administered every other day for 24 days; assay type: organism-based; conditions: in vivo, 576 h; outline: as §3
Mus musculus [11] = assay: In vivo stabilization of c-Myc G-quadruplex DNA in human SiHa cells xenografted in nude BALB/c mouse assessed as decrease in c-Myc expression at 1 mg/kg, ip administered every other day for 24 days by immunohistochemistry; assay type: functional, organism-based

Row | SMILES | Activity [2] | Activity [4] | Activity [5] | Activity [6] | Activity [7] | IC50 (SiHa [1]) [µM] | IC50 (HeLa) [µM] | IC50 [3] [µM] | IC50 (A-375) [µM] | IC50 (BJ) [µM] | IC50 (Huh-7) [µM] | TGI (SiHa [8]) | Activity (Mus musculus [9]) | Activity (Mus musculus [10]) | Activity (Mus musculus [11])
1 | CCn1c2ccccc2c2cc(-c3nc(-c4ccc(N5CCN(C)CC5)cc4)c(-c4ccc(N5CCN(C)CC5)cc4)[nH]3)ccc21 | – | – | – | – | – | 2.3 | 2.5 | 3.1 | 2.3 | 2.8 | 2.7 | – | – | – | –
2 | COc1cccc2c1C(=O)c1c(O)c3c(c(O)c1C2=O)C[C@@](O)(C(=O)CO)C[C@@H]3O[C@H]1C[C@H](N)[C@H](O)[C@H](C)O1 [DOXORUBICIN] | – | – | – | – | – | – | – | – | – | – | – | Active | Toxic | Toxic | Active

Now from value to compound, other results behind:

Row | Activity [2] | Activity [4] | Activity [5] | Activity [6] | Activity [7] | SMILES | IC50 (SiHa [1]) [µM] | IC50 (HeLa) [µM] | IC50 [3] [µM] | IC50 (A-375) [µM] | IC50 (BJ) [µM] | IC50 (Huh-7) [µM] | TGI (SiHa [8]) | Activity (Mus musculus [9]) | Activity (Mus musculus [10]) | Activity (Mus musculus [11])
3 | inactive | Not Active | Not Active | – | – | CCn1c2ccccc2c2cc(-c3nc(-c4ccc(F)cc4)c(-c4ccc(F)cc4)n3-c3ccc(OC)cc3)ccc21 | > 80 | > 80 | > 80 | > 80 | > 80 | > 80 | – | – | – | –
4 | Active | – | – | – | – | CCn1c2ccccc2c2cc(-c3nc(-c4ccc(F)cc4)c(-c4ccc(F)cc4)[nH]3)ccc21 | > 80 | > 80 | > 80 | > 80 | > 80 | > 80 | – | – | – | –
5 | Active | Not Active | Not Active | inactive | inactive | CCn1c2ccccc2c2cc(-c3nc(-c4ccc(N5CCN(C)CC5)cc4)c(-c4ccc(F)cc4)[nH]3)ccc21 | 30.1 | 15.3 | 17.3 | 7.4 | 13.9 | 12.4 | – | – | – | –
